Converted amounts (≈) assume the structure as drawn. The source made the active and inactive calls. The rule behind the calls is not given here.
Assays:
[1] = tested on: Mus musculus; experiment: Antiinflammatory activity in mouse assessed as inhibition of xylene-induced ear edema at 50 mg/kg, po administered 1 hr before xylene challenge relative to control; assay type: functional; details: read-out: INH
Method in brief: (§1)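 Compound was homogenized in 0.5% CMC-Na and given orally at 50 mg/kg, 0.4 mL/20 g; controls got CMC-Na vehicle only. Xylene was applied to the ear 1, 2, 3, 4, 5 or 24 h after dosing. Edema was measured as the weight difference of 7 mm ear plugs and reported as % reduction versus vehicle controls.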

[2] = tested on: Mus musculus; experiment: Antiinflammatory activity in mouse assessed as inhibition of xylene-induced ear edema at 50 mg/kg, po administered 5 hrs before xylene challenge relative to control; assay type: functional; method in brief: as §1
[3] = tested on: Mus musculus; experiment: Antiinflammatory activity in mouse assessed as inhibition of xylene-induced ear edema at 25 mg/kg, po administered 3 hrs before xylene challenge relative to control; assay type: functional
Method in brief: (§2)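 Oral dosing-level study: compound suspended in 0.5% CMC-Na and given po at 25 or 12.5 mg/kg, 0.4 mL/20 g; vehicle controls received CMC-Na. Xylene ear challenge was applied 3 h after dosing. Edema was measured as the ear-plug weight difference and reported as % reduction versus vehicle controls.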

[4] = tested on: Mus musculus; experiment: Antiinflammatory activity in mouse assessed as inhibition of xylene-induced ear edema at 12.5 mg/kg, po administered 3 hrs before xylene challenge relative to control; assay type: functional; method in brief: as §2
[5] = tested on: Mus musculus; experiment: Antiinflammatory activity in mouse assessed as inhibition of xylene-induced ear edema at 50 mg/kg, po administered 2 hrs before xylene challenge relative to control; assay type: functional; details: read-out: INH; method in brief: as §1
[6] = tested on: Mus musculus; experiment: Antiinflammatory activity in mouse assessed as inhibition of xylene-induced ear edema at 50 mg/kg, po administered 3 hrs before xylene challenge relative to control; assay type: functional; method in brief: as §1
[7] = tested on: Mus musculus; experiment: Antiinflammatory activity in mouse assessed as inhibition of xylene-induced ear edema at 50 mg/kg, po administered 4 hrs before xylene challenge relative to control; assay type: functional; method in brief: as §1
[8] = tested on: Mus musculus; experiment: Antiinflammatory activity in mouse assessed as inhibition of xylene-induced ear edema at 50 mg/kg, po administered 24 hrs before xylene challenge relative to control; assay type: functional, organism-based; method in brief: as §1
[9] = tested on: Mus musculus; experiment: Antiinflammatory activity in mouse assessed as inhibition of xylene-induced ear edema at 50 mg/kg, ip administered 30 mins before xylene challenge relative to control; assay type: functional
Method in brief: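 Mice received compound freshly dissolved in DMSO, 50 mg/kg ip at 0.05 mL/20 g body weight; vehicle controls got DMSO alone. After 30 min, 20 µL xylene was applied to the right ear. After a further 30 min, 7 mm plugs were cut from treated and untreated ears and edema taken as their weight difference. Result is % edema reduction versus vehicle controls.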

[10] = tested on: Staphylococcus aureus; experiment: Antibacterial activity against methicillin-resistant Staphylococcus aureus CCARM 3167 after 24 hrs by two-fold serial dilution method; assay type: functional; details: CCARM 3167, 24 h
Method in brief: (§3)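 Broth microdilution in Mueller-Hinton broth. Bacteria grown to mid-log phase, diluted 1000-fold, and inoculated at 10⁵ CFU/mL. Test compounds in DMSO, final DMSO not above 0.05%, final concentrations 64-0.5 µg/mL. Incubation 24 h at 37 °C, growth read as absorbance at 650 nm. MIC taken as the lowest concentration giving complete growth inhibition. Run three times.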

[11] = tested on: Staphylococcus aureus; experiment: Ratio of gatifloxacin MIC to compound MIC for quinolone-resistant Staphylococcus aureus CCARM 3519 after 24 hrs by two-fold serial dilution method; assay type: functional
[12] = tested on: Staphylococcus aureus; experiment: Ratio of oxacillin MIC to compound MIC for methicillin-resistant Staphylococcus aureus CCARM 3506 after 24 hrs by two-fold serial dilution method; assay type: functional
[13] = tested on: Staphylococcus aureus; experiment: Antibacterial activity against Staphylococcus aureus 209 after 24 hrs by two-fold serial dilution method; assay type: functional; details: Staphylococcus aureus, 209, 24 h; method in brief: as §3
[14] = tested on: Pseudomonas aeruginosa; experiment: Antibacterial activity against Pseudomonas aeruginosa 2004 after 24 hrs by two-fold serial dilution method; assay type: functional; details: Pseudomonas aeruginosa, 2004, 24 h
Method in brief: (§4)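 Broth microdilution in Mueller-Hinton broth over final concentrations of 64–0.5. Bacteria were grown to mid-log phase and diluted 1000-fold, then inoculated at 10⁵ CFU/mL. Compounds were dissolved in DMSO, with final DMSO at most 0.05%. Plates were incubated 24 h at 37 °C and growth read as absorbance at 650 nm. MIC is the concentration giving complete growth inhibition. Three independent runs.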

[15] = tested on: Staphylococcus aureus; experiment: Ratio of gatifloxacin MIC to compound MIC for quinolone-resistant Staphylococcus aureus CCARM 3505 after 24 hrs by two-fold serial dilution method; assay type: functional
[16] = tested on: Staphylococcus aureus; experiment: Ratio of moxifloxacin MIC to compound MIC for quinolone-resistant Staphylococcus aureus CCARM 3519 after 24 hrs by two-fold serial dilution method; assay type: functional
[17] = tested on: Staphylococcus aureus; experiment: Antibacterial activity against quinolone-resistant Staphylococcus aureus CCARM 3519 after 24 hrs by two-fold serial dilution method; assay type: functional; details: CCARM 3519, 24 h; method in brief: as §3
[18] = tested on: Staphylococcus aureus; experiment: Antibacterial activity against methicillin-resistant Staphylococcus aureus CCARM 3506 after 24 hrs by two-fold serial dilution method; assay type: functional; details: CCARM 3506, 24 h; method in brief: as §3
[19] = tested on: Escherichia coli; experiment: Antibacterial activity against Escherichia coli CCARM 1356 after 24 hrs by two-fold serial dilution method; assay type: functional; details: CCARM 1356, 24 h; method in brief: as §4
[20] = tested on: Staphylococcus aureus; experiment: Antibacterial activity against Staphylococcus aureus RN4220 after 24 hrs by two-fold serial dilution method; assay type: functional; details: RN4220, 24 h; method in brief: as §3
[21] = tested on: Escherichia coli; experiment: Antibacterial activity against Escherichia coli KCTC 1924 after 24 hrs by two-fold serial dilution method; assay type: functional; details: KCTC 1924, 24 h; method in brief: as §4
[22] = tested on: Salmonella typhimurium; experiment: Antibacterial activity against Salmonella typhimurium 2421 after 24 hrs by two-fold serial dilution method; assay type: functional, Salmonella enterica subsp. enterica serovar Typhimurium; details: Salmonella enterica, 2421, 24 h; method in brief: as §4
[23] = tested on: Streptococcus mutans; experiment: Antibacterial activity against Streptococcus mutans 3065 after 24 hrs by two-fold serial dilution method; assay type: functional; details: Streptococcus mutans, 3065, 24 h; method in brief: as §4
[24] = tested on: Staphylococcus aureus; experiment: Antibacterial activity against Staphylococcus aureus 503 after 24 hrs by two-fold serial dilution method; assay type: functional; details: Staphylococcus aureus, 503, 24 h; method in brief: as §3
[25] = tested on: Candida albicans; experiment: Antifungal activity against Candida albicans 7535 by two-fold serial dilution method; assay type: functional
[26] = tested on: Escherichia coli; experiment: Ratio of gatifloxacin MIC to compound MIC for Escherichia coli CCARM 1356 after 24 hrs by two-fold serial dilution method; assay type: functional
[27] = tested on: Staphylococcus aureus; experiment: Antibacterial activity against quinolone-resistant Staphylococcus aureus CCARM 3505 after 24 hrs by two-fold serial dilution method; assay type: functional; details: CCARM 3505, 24 h; method in brief: as §3
[28] = tested on: Staphylococcus aureus; experiment: Ratio of moxifloxacin MIC to compound MIC for quinolone-resistant Staphylococcus aureus CCARM 3505 after 24 hrs by two-fold serial dilution method; assay type: functional
[29] = tested on: Pseudomonas aeruginosa; experiment: Antibacterial activity against Pseudomonas aeruginosa 2742 after 24 hrs by two-fold serial dilution method; assay type: functional; details: Pseudomonas aeruginosa, 2742, 24 h; method in brief: as §4
[30] = tested on: Staphylococcus aureus; experiment: Ratio of norfloxacin MIC to compound MIC for methicillin-resistant Staphylococcus aureus CCARM 3506 after 24 hrs by two-fold serial dilution method; assay type: functional
[31] = tested on: Escherichia coli; experiment: Ratio of moxifloxacin MIC to compound MIC for Escherichia coli CCARM 1356 after 24 hrs by two-fold serial dilution method; assay type: functional

SMILES	inhibition in vivo at 50 mg/kg [9]	MIC [10]	Ratio [11]	Ratio [12]	MIC [13]	MIC [14]	Ratio [15]	Ratio [16]	MIC [17]	MIC [18]	MIC [19]	MIC [20]	MIC [21]	MIC [22]	MIC [23]	MIC [24]	MIC [25]	MIC [27]	Ratio [28]	MIC [29]	other results
COc1ccc2c(c1)c(CC(=O)O)c(C)n2C(=O)c1ccc(Cl)cc1 [INDOMETHACIN]	45.2%																				inhibition in vivo at 50 mg/kg [1]: 29.7%; inhibition in vivo at 50 mg/kg [2]: 26.9%; inhibition in vivo at 25 mg/kg [3]: 53.9%; inhibition in vivo at 12.5 mg/kg [4]: 56.3%; inhibition in vivo at 50 mg/kg [5]: 9.93%; inhibition in vivo at 50 mg/kg [6]: 23%; inhibition in vivo at 50 mg/kg [7]: 34.9%; inhibition [8]: inactive
N=C(N)N/N=C/c1cn(-c2ccc([N+](=O)[O-])cc2[N+](=O)[O-])nc1-c1cccc(Br)c1	81.7%	1 µg/mL (≈ 2.11 µM)	2	64	2 µg/mL (≈ 4.23 µM)	> 64 µg/mL	4	2	2 µg/mL (≈ 4.23 µM)	1 µg/mL (≈ 2.11 µM)	4 µg/mL (≈ 8.45 µM)	1 µg/mL (≈ 2.11 µM)	2 µg/mL (≈ 4.23 µM)	4 µg/mL (≈ 8.45 µM)	4 µg/mL (≈ 8.45 µM)	2 µg/mL (≈ 4.23 µM)	1 µg/mL (≈ 2.11 µM)	2 µg/mL (≈ 4.23 µM)	2	> 64 µg/mL	Ratio [26]: 4; Ratio [30]: 4
N=C(N)N/N=C/c1cn(-c2ccc([N+](=O)[O-])cc2[N+](=O)[O-])nc1-c1cccc(Cl)c1	82.4%	2 µg/mL (≈ 4.66 µM)	2	64	2 µg/mL (≈ 4.66 µM)	> 64 µg/mL	4	2	2 µg/mL (≈ 4.66 µM)	1 µg/mL (≈ 2.33 µM)	4 µg/mL (≈ 9.33 µM)	1 µg/mL (≈ 2.33 µM)	2 µg/mL (≈ 4.66 µM)	4 µg/mL (≈ 9.33 µM)	4 µg/mL (≈ 9.33 µM)	2 µg/mL (≈ 4.66 µM)	1 µg/mL (≈ 2.33 µM)	2 µg/mL (≈ 4.66 µM)	2	> 64 µg/mL	Ratio [26]: 4; Ratio [30]: 4
N=C(N)N/N=C/c1cn(-c2ccc([N+](=O)[O-])cc2[N+](=O)[O-])nc1-c1ccc(Cl)cc1	71.5%	2 µg/mL (≈ 4.66 µM)	2		2 µg/mL (≈ 4.66 µM)	> 64 µg/mL	4	2	2 µg/mL (≈ 4.66 µM)	2 µg/mL (≈ 4.66 µM)	8 µg/mL (≈ 18.7 µM)	2 µg/mL (≈ 4.66 µM)	2 µg/mL (≈ 4.66 µM)	4 µg/mL (≈ 9.33 µM)	4 µg/mL (≈ 9.33 µM)	2 µg/mL (≈ 4.66 µM)	2 µg/mL (≈ 4.66 µM)	2 µg/mL (≈ 4.66 µM)	2	> 64 µg/mL	Ratio [31]: 16
N=C(N)N/N=C/c1cn(-c2ccc([N+](=O)[O-])cc2[N+](=O)[O-])nc1-c1ccc(Br)cc1	69.6%	2 µg/mL (≈ 4.23 µM)		64	2 µg/mL (≈ 4.23 µM)	> 64 µg/mL	4	2	2 µg/mL (≈ 4.23 µM)	1 µg/mL (≈ 2.11 µM)	4 µg/mL (≈ 8.45 µM)	2 µg/mL (≈ 4.23 µM)	2 µg/mL (≈ 4.23 µM)	4 µg/mL (≈ 8.45 µM)	2 µg/mL (≈ 4.23 µM)	2 µg/mL (≈ 4.23 µM)	1 µg/mL (≈ 2.11 µM)	2 µg/mL (≈ 4.23 µM)		> 64 µg/mL	Ratio [26]: 4
N=C(N)N/N=C/c1cn(-c2ccccc2)nc1-c1cccc(Cl)c1	93.6%	1 µg/mL (≈ 2.95 µM)		64	2 µg/mL (≈ 5.9 µM)	> 64 µg/mL			2 µg/mL (≈ 5.9 µM)	1 µg/mL (≈ 2.95 µM)	16 µg/mL (≈ 47.2 µM)	2 µg/mL (≈ 5.9 µM)	1 µg/mL (≈ 2.95 µM)	8 µg/mL (≈ 23.6 µM)	8 µg/mL (≈ 23.6 µM)	2 µg/mL (≈ 5.9 µM)	1 µg/mL (≈ 2.95 µM)	2 µg/mL (≈ 5.9 µM)		> 64 µg/mL	inhibition in vivo at 50 mg/kg [1]: 26.9%; inhibition in vivo at 50 mg/kg [2]: 35.2%; inhibition in vivo at 25 mg/kg [3]: 39.3%; inhibition in vivo at 12.5 mg/kg [4]: 56.7%; inhibition in vivo at 50 mg/kg [6]: 50.9%; inhibition in vivo at 50 mg/kg [7]: 4.39%; inhibition [8]: inactive; Ratio [30]: 4
Cc1ccc(-c2nn(-c3ccc([N+](=O)[O-])cc3[N+](=O)[O-])cc2/C=N/NC(=N)N)cc1	87.4%	2 µg/mL (≈ 4.9 µM)	2		2 µg/mL (≈ 4.9 µM)	> 64 µg/mL		2	2 µg/mL (≈ 4.9 µM)	2 µg/mL (≈ 4.9 µM)	4 µg/mL (≈ 9.79 µM)	2 µg/mL (≈ 4.9 µM)	2 µg/mL (≈ 4.9 µM)	4 µg/mL (≈ 9.79 µM)	4 µg/mL (≈ 9.79 µM)	2 µg/mL (≈ 4.9 µM)	2 µg/mL (≈ 4.9 µM)	2 µg/mL (≈ 4.9 µM)	2	> 64 µg/mL	
